Calls of active or inactive are those of the source. No cut-off for these calls is given here.
Experiments:
[1] = system: Mus musculus; test: Anticonvulsant activity assessed as time of peak effect in intraperitoneally dosed Albino mouse by MES assay; type: functional
Summary of the method: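 Phase II quantification in albino mice (ip; 30% PEG 400 and 10% water vehicle). Time of peak effect was determined first. Groups of six mice then received different doses at that time. MES ED50 is the dose protecting 50% of animals, in µmol/kg.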

[2] = system: Mus musculus; test: Anticonvulsant activity in Albino mouse at 30 mg/kg, ip after 0.5 hrs by PTZ assay; type: functional, organism-based; parameters: dose 30 mg/kg
Summary of the method: (§1)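 Mice given compound ip at 30, 100 and 300 mg/kg in 30% polyethylene glycol 400 and 10% water, 0.01 mL/g body weight. Three animals per dose. Maximal electroshock (MES) or pentylenetetrazol (PTZ) seizure tests were run 0.5 and 4 h after dosing, and animals protected were counted.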

[3] = system: Mus musculus; test: Anticonvulsant activity in Albino mouse at 100 mg/kg, ip after 4 hrs by PTZ assay; type: functional, organism-based; parameters: dose 100 mg/kg; summary of the method: as §1
[4] = species on record: Mus musculus; test: Protective index, ratio of TD50 against Albino mouse to ED50 for Albino mouse; type: functional
[5] = system: Mus musculus; test: Neurotoxicity in Albino mouse at 30 mg/kg, ip after 0.5 hrs by RotoRod test; type: toxicity, organism-based; parameters: dose 30 mg/kg, route intraperitoneal; details: in vivo
Summary of the method: (§2)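 RotoRod neurotoxicity screen in mice dosed ip at 30, 100 and 300 mg/kg, in vehicle of 30% PEG 400 and 10% water (0.01 mL/g). Three animals per dose, tested 0.5 and 4 h after administration. Affected animals were scored per group.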

[6] = system: Mus musculus; test: Anticonvulsant activity in intraperitoneally dosed Albino mouse at 385 umol/kg by PTZ assay; type: functional, organism-based
Summary of the method: (§3)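 Phase II PTZ test in albino mice dosed ip (30% PEG 400 and 10% water), at the predetermined time of peak effect, in groups of six animals.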

[7] = system: Mus musculus; test: Neurotoxicity in Albino mouse at 100 mg/kg, ip after 0.5 hrs by RotoRod test; type: toxicity, organism-based; parameters: dose 100 mg/kg, route intraperitoneal; details: in vivo; summary of the method: as §2
[8] = system: Mus musculus; test: (§4) Neurotoxicity in intraperitoneally dosed Albino mouse by RotoRod test; type: toxicity, organism-based; details: in vivo, ip
Summary of the method: (§5)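 Median neurotoxic dose in albino mice given compound ip in 30% PEG 400 and 10% water, at the time of peak effect. Six animals per dose were tested on RotoRod and the percentage showing minimal neurotoxicity was recorded. Where TD50 could not be completed, the highest dose tested is reported.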

[9] = as §4; type: toxicity, organism-based; details: Albino, in vivo, ip; summary of the method: as §5
[10] = system: Mus musculus; test: Anticonvulsant activity in Albino mouse at 100 mg/kg, ip after 4 hrs by MES assay; type: functional, organism-based; parameters: dose 100 mg/kg; summary of the method: as §1
[11] = system: Mus musculus; test: Neurotoxicity in intraperitoneally dosed Albino mouse at 385 umol/kg by RotoRod test; type: toxicity, organism-based; details: in vivo, ip; summary of the method: as §5
[12] = system: Mus musculus; test: Neurotoxicity in Albino mouse at 100 mg/kg, ip after 4 hrs by RotoRod test; type: toxicity, organism-based; parameters: dose 100 mg/kg, route intraperitoneal; details: in vivo; summary of the method: as §2
[13] = system: Mus musculus; test: Anticonvulsant activity in Albino mouse at 100 mg/kg, ip after 0.5 hrs by PTZ assay; type: functional, organism-based; parameters: dose 100 mg/kg; summary of the method: as §1
[14] = system: Mus musculus; test: Anticonvulsant activity in Albino mouse at 30 mg/kg, ip after 4 hrs by PTZ assay; type: functional, organism-based; parameters: dose 30 mg/kg; summary of the method: as §1
[15] = system: Mus musculus; test: Anticonvulsant activity in Albino mouse at 30 mg/kg, ip after 4 hrs by MES assay; type: functional, organism-based; parameters: dose 30 mg/kg; summary of the method: as §1
[16] = system: Mus musculus; test: Neurotoxicity in Albino mouse at 30 mg/kg, ip after 4 hrs by RotoRod test; type: toxicity, organism-based; parameters: dose 30 mg/kg, route intraperitoneal; details: in vivo; summary of the method: as §2
[17] = system: Mus musculus; test: Neurotoxicity in intraperitoneally dosed Albino mouse at 362 umol/kg by RotoRod test; type: toxicity, organism-based; details: in vivo, ip; summary of the method: as §5
[18] = system: Mus musculus; test: Anticonvulsant activity in intraperitoneally dosed Albino mouse at 362 umol/kg by PTZ assay; type: functional, organism-based; summary of the method: as §3
[19] = system: Mus musculus; test: Anticonvulsant activity in Albino mouse at 100 mg/kg, ip after 0.5 hrs by MES assay; type: functional, organism-based; parameters: dose 100 mg/kg; summary of the method: as §1

Row | Compound | Activity [1] | Activity [2] | Activity [3] | PI [4] | Activity [5] | Activity [6] | Activity [7] | Activity [8] | TD50 [9] | Activity [10] | Activity [11] | Activity [12] | Activity [13] | Activity [14] | Activity [15] | Activity [16] | Activity [17] | Activity [18] | Activity [19]
1 | O=S(=O)(NC1CCCCC1)NC1CCCCC1 | 0.5 h | inactive | inactive | >2.5 | Non-toxic | inactive | Non-toxic | 0% | > 385 µmol/kg | inactive | 0% | Non-toxic | inactive | inactive | inactive | Non-toxic |  |  | 
2 | O=S(=O)(NCc1ccccc1)NCc1ccccc1 [BENZYL(BENZYLSULFAMOYL)AMINE] | 2 h | inactive | inactive | >1.5 | Non-toxic |  | Non-toxic | 0% | > 362 µmol/kg | inactive |  | Non-toxic | inactive | inactive | inactive | Non-toxic | 0% | inactive | Active
